Data from the array DNA melting data of Ke et al. (doi:10.1101/2024.01.08.574731).

Assays:
[1] = folding enthalpy; higher = less favourable; fluorescence melt of hairpins on a sequencing array, two-state fit; conditions: sodium 0.088 M
In short: (§1)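 Cy3 fluorescence of library hairpins on a sequenced MiSeq flow cell, with annealed Cy3 and quencher oligos, was imaged in 50 mM Na-HEPES pH 8.0, 25 mM NaCl in 2.5 °C steps up to 60 °C. Signals were normalised to pre-quench Cy3 and to control variants. Melting temperature and folding enthalpy came from bootstrapped two-state fits, inverse-variance combined over four replicates. Fitted temperatures were raised by 9.35 °C to match UV melts.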

[2] = melting temperature; fluorescence melt of hairpins on a sequencing array, two-state fit, raised by 9.35 °C to match UV melts; conditions: sodium 0.088 M
In short: as §1

| Sequence | folding enthalpy [1] | Tm [2] |
| --- | --- | --- |
| GCCGGGCGAAAGCACTGC ((.(.((....)).).)) | -18.6 kcal/mol | 50.8 °C |
| GCCGGGCGAAAGCAGGGC (((..((....))..))) | -29 kcal/mol | 62.2 °C |
| GCCGGGCGAAAGCATGGC (((..((....))..))) | -26.8 kcal/mol | 64.9 °C |
| GCCGGGCGAAAGCCCAGC ((.((((....)))).)) | -15.8 kcal/mol | 64.8 °C |
| GCCGGGCGAAAGCCCCGC ((.((((....)))).)) | -16.2 kcal/mol | 54.4 °C |
| GCCGGGCGAAAGCCCTGC ((.((((....)))).)) | -14.9 kcal/mol | 57.2 °C |
| GCCGGGCGAAAGCCGAGC ((..(((....)))..)) | -14.8 kcal/mol | 57.4 °C |
| GCCGGGCGAAAGCCGTGC ((..(((....)))..)) | -13.7 kcal/mol | 50.2 °C |
| GCCGGGCGAAAGCGTGGC (((..((....))..))) | -36.4 kcal/mol | 65.9 °C |
| GCCGGGCGAAAGCTAGGC (((..((....))..))) | -34.4 kcal/mol | 66.6 °C |
| GCCGGGGGAAACCCCGAC (.(((((....))))).) | -13.2 kcal/mol | 51.8 °C |
| GCCGTACCGAAAGGTGGC (((..(((....)))))) | -25.1 kcal/mol | 53.8 °C |
| GCCGTACGAAAGTAAGGC (((.(((....))).))) | -36.6 kcal/mol | 60.1 °C |
| GCCGTAGCGAAAGCTGGC (((..(((....)))))) | -31.5 kcal/mol | 55.6 °C |
| GCCGTAGGAAACTGCGGC ((((.((....)).)))) | -37.3 kcal/mol | 61.6 °C |
| GCCGTCGAAAGACAAGGC ((((((....)))..))) | -32.8 kcal/mol | 55.2 °C |
| GCCGTCGAAAGACAGGC ((((((....))).))) | -27 kcal/mol | 65.2 °C |
| GCCGTCGAAAGACATGGC ((((((....)))..))) | -23.9 kcal/mol | 52.1 °C |
| GCCGTCGAAAGACTGGC ((((((....))).))) | -33.4 kcal/mol | 56.4 °C |
| GCCGTCGGAAACAACGGC (((((.(....).))))) | -47.5 kcal/mol | 53.9 °C |
| GCCGTCGGAAACGACAGC ((.((((....)))).)) | -16.6 kcal/mol | 53 °C |
| GCCGTGACGAAAGTCGGC (((..(((....)))))) | -23.3 kcal/mol | 57.1 °C |
| GCCGTGCGAAAGCATAGC ((..(((....)))..)) | -13.6 kcal/mol | 43.3 °C |

| Sequence | folding enthalpy [1] | Tm [2] |
| --- | --- | --- |
| GCCGTGCGAAAGCATTGC ((..(((....)))..)) | -12.6 kcal/mol | 43.2 °C |
| GCCGTGCGAAAGCGGGGC (((..((....))..))) | -34.8 kcal/mol | 67.3 °C |
| GCCGTGGGAAACCATGGC (((.(((....))).))) | -43.5 kcal/mol | 59.4 °C |
| GCCGTGGGAAACTGCGGC ((((..(....)..)))) | -28.5 kcal/mol | 53.9 °C |
| GCCGTTGCGAAAGCAGGC (((..(((....)))))) | -31.7 kcal/mol | 62.3 °C |
| GCCGTTGGAAACAACGAC (.(((((....))))).) | -16.9 kcal/mol | 46.2 °C |
| GCCTAACCGAAAGGTGGC (((..(((....)))))) | -23.2 kcal/mol | 53.2 °C |
| GCCTACCCGAAAGGGGGC (((..(((....)))))) | -17.3 kcal/mol | 52.4 °C |
| GCCTACCGAAAGGTCGGC (((.(((....))).))) | -39.7 kcal/mol | 56.5 °C |
| GCCTACGAAAGTACAGGC ((((((....)))..))) | -30.7 kcal/mol | 47.7 °C |
| GCCTACGAAAGTACCGGC ((((((....)))..))) | -25.6 kcal/mol | 36.9 °C |
| GCCTACGAAAGTACGGGC ((((((....)))..))) | -27.2 kcal/mol | 46.3 °C |
| GCCTACGAAAGTACTGGC ((((((....)))..))) | -24.4 kcal/mol | 40.2 °C |
| GCCTACGAAAGTATAGGC ((((((....)))..))) | -25.5 kcal/mol | 49.3 °C |
| GCCTACGGAAACGTAGAC (.(((((....))))).) | -18.1 kcal/mol | 41.8 °C |
| GCCTAGCGAAAGCAAGGC ((((.((....)).)))) | -29.3 kcal/mol | 67.2 °C |
| GCCTAGCGAAAGCGCGGC (((..((....))..))) | -18.5 kcal/mol | 61.9 °C |
| GCCTAGCGAAAGCTATGC ((.((((....)))).)) | -23.6 kcal/mol | 46.2 °C |
| GCCTAGGGAAACTTGGGC (((.(.(....).).))) | -28.3 kcal/mol | 36.7 °C |
| GCCTAGTCGAAAGACGGC (((..(((....)))))) | -21 kcal/mol | 51.6 °C |
| GCCTATCCGAAAGGAGGC (((..(((....)))))) | -20.7 kcal/mol | 47.3 °C |
| GCCTCAACGAAAGTTGGC (((..(((....)))))) | -12.4 kcal/mol | 42.9 °C |
| GCCTCACGAAAGTGCGGC (((.(((....))).))) | -43.1 kcal/mol | 57.7 °C |

| Sequence | folding enthalpy [1] | Tm [2] |
| --- | --- | --- |
| GCCTCACGAAAGTGGGC (((.(((....)))))) | -33.4 kcal/mol | 58.6 °C |
| GCCTCAGGAAACTAAGGC ((((.((....)).)))) | -27.7 kcal/mol | 37.6 °C |
| GCCTCCACGAAAGTGGGC (((..(((....)))))) | -7.76 kcal/mol | 46.9 °C |
| GCCTCCCGAAAGGGGGC (((.(((....)))))) | -27.1 kcal/mol | 67.7 °C |
| GCCTCCGAAAGGAACGGC ((((((....)))..))) | -25.3 kcal/mol | 46.9 °C |
| GCCTCCGAAAGGAAGGGC ((((((....)))..))) | -22.3 kcal/mol | 50.2 °C |
| GCCTCCGAAAGGACAGGC ((((((....)))..))) | -36.5 kcal/mol | 49.8 °C |
| GCCTCCGAAAGGACGGGC ((((((....)))..))) | -24.5 kcal/mol | 48.6 °C |
| GCCTCCGAAAGGACTGGC ((((((....)))..))) | -27.8 kcal/mol | 44.4 °C |
| GCCTCCGAAAGGATCGGC ((((((....)))..))) | -24.2 kcal/mol | 45.3 °C |
| GCCTCCGGAAACGAAGGC ((((.((....)).)))) | -28.3 kcal/mol | 48.8 °C |
| GCCTCCGGAAACGGAAGC ((.((((....)))).)) | -22.7 kcal/mol | 45.9 °C |
| GCCTCGCGAAAGCAACGC ((.(.((....)).).)) | -5.96 kcal/mol | 23.4 °C |
| GCCTCGCGAAAGCAGGGC (((..((....))..))) | -20.6 kcal/mol | 60.8 °C |
| GCCTCGCGAAAGCCCGGC (((..((....))..))) | -17.8 kcal/mol | 42.8 °C |
| GCCTCGCGAAAGCGCAGC ((..(((....)))..)) | -9.54 kcal/mol | 39.8 °C |
| GCCTCGCGAAAGCGGCGC ((..(((....)))..)) | -16.4 kcal/mol | 58.5 °C |
| GCCTCGCGAAAGCGGTGC ((..(((....)))..)) | -14.1 kcal/mol | 43.7 °C |
| GCCTCGGGAAACTGGGGC (((.(.(....).).))) | -37.5 kcal/mol | 47.4 °C |
| GCCTCTACGAAAGTAGGC (((..(((....)))))) | -12.2 kcal/mol | 47.9 °C |
| GCCTCTGAAAAGAGGC ((((((....)))))) | -37.8 kcal/mol | 68.9 °C |
| GCCTCTGGAAACAGGGGC (((.(((....))).))) | -45.3 kcal/mol | 57.4 °C |
| GCCTGAGGAAACTTGGGC (((..((....))..))) | -29 kcal/mol | 42.3 °C |

| Sequence | folding enthalpy [1] | Tm [2] |
| --- | --- | --- |
| GCCTGCGAAAGCAAAGGC ((((((....)))..))) | -26.9 kcal/mol | 59.3 °C |
| GCCTGCGAAAGCAACGGC ((((((....)))..))) | -23.6 kcal/mol | 52.8 °C |
| GCCTGCGAAAGCAATGGC ((((((....)))..))) | -23.8 kcal/mol | 56 °C |
| GCCTGCGAAAGCATAGGC ((((((....)))..))) | -31.4 kcal/mol | 56 °C |
| GCCTGGCGAAAGCAAAGC ((.(.((....)).).)) | -9.2 kcal/mol | 31.6 °C |
| GCCTGGCGAAAGCACGGC (((..((....))..))) | -24.3 kcal/mol | 59.1 °C |
| GCCTGGCGAAAGCATGGC (((..((....))..))) | -23.7 kcal/mol | 60.4 °C |
| GCCTGGCGAAAGCCATGC ((.((((....)))).)) | -17.2 kcal/mol | 56.7 °C |
| GCCTGGCGAAAGCCGAGC ((..(((....)))..)) | -13.5 kcal/mol | 49.5 °C |
| GCCTGGCGAAAGCCGGC (((.(((....)))))) | -16.5 kcal/mol | 68.1 °C |
| GCCTGGCGAAAGCCGTGC ((..(((....)))..)) | -12.9 kcal/mol | 48.8 °C |
| GCCTGGCGAAAGCCTTGC ((..(((....)))..)) | -13 kcal/mol | 42.1 °C |
| GCCTGGCGAAAGCGGGGC (((..((....))..))) | -27 kcal/mol | 64 °C |
| GCCTGGCGAAAGCTCGGC (((..((....))..))) | -18.8 kcal/mol | 55.9 °C |
| GCCTGGCGAAAGCTGGGC (((..((....))..))) | -28.2 kcal/mol | 64.4 °C |
| GCCTGGGGAAACCCAAGC ((.((((....)))).)) | -21.5 kcal/mol | 42.7 °C |
| GCCTGGGGAAACCCAGAC (.(((((....))))).) | -14.1 kcal/mol | 44.5 °C |
| GCCTGGGGAAACCCGGGC (((.(((....))).))) | -39.2 kcal/mol | 64.6 °C |
| GCCTGTGGAAACATGGGC (((..((....))..))) | -29.4 kcal/mol | 47.4 °C |
| GCCTTAGGAAACTGAGGC ((((.((....)).)))) | -41.7 kcal/mol | 49 °C |
| GCCTTCGAAAGAAAAGGC ((((((....)))..))) | -27.7 kcal/mol | 45.7 °C |
